pKi: −log10 of the molar value. Active and inactive are the calls of the source. The calls are words filed in the database; no cut-off is given here.
Assays:
[1] = biological target: T1, Cysteinyl leukotriene receptor 1 (Cavia porcellus, UniProt Q2NNR5); test: Binding affinity against Cysteinyl leukotriene D4 receptor from guinea pig lung was determined using [3H]LTD4 (0.2 nM)
T1 sequence (Q2NNR5 whole entry): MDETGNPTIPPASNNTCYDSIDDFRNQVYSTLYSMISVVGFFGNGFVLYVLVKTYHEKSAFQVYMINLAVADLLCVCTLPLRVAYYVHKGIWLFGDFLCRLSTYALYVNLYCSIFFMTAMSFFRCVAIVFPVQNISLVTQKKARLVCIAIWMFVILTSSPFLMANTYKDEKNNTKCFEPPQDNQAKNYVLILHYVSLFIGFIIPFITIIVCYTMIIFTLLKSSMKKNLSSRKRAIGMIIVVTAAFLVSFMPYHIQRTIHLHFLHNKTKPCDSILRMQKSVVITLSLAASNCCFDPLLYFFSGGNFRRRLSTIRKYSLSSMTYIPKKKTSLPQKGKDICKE
Summary of the method: (§1)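 Membranes from guinea pig lung were incubated with 0.2 nM [3H]LTD4. Ki was derived from an IC50 read graphically, using at least four compound concentrations run in duplicate. Single-concentration values are % inhibition of specific binding at the stated concentration. Results are mean ± SEM with N separate experiments.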

[2] = organism: Cavia porcellus; test: Compound was evaluated for its effect on LTC4 induced contractions of guinea pig peripheral lung strips; format: functional
Summary of the method: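 Guinea pig lung parenchymal strips were suspended in a tissue bath and contracted with 0.2 nM LTC4. IC50 was determined graphically from at least four concentrations. Results are mean ± SEM with N separate experiments, or % inhibition at the stated concentration.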

[3] = organism: Cavia porcellus; test: Compound was evaluated for its effect on histamine induced contractions of guinea pig peripheral lung strips; No significant effect up to 50 uM; format: functional
[4] = test system: Cavia porcellus; test: Effective dose to antagonize antigen induced bronchoconstrictive response (intraduodenal administration); format: functional
Summary of the method: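 Actively sensitized guinea pigs were pretreated with indomethacin, pyrilamine and propranolol, then given compound intraduodenally and challenged with iv ovalbumin. Inhibition of bronchoconstriction was measured. ED50 is reported with 95% CI.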

[5] = organism: Cavia porcellus; test: Compound was evaluated for its effect on LTD4 induced contractions of guinea pig peripheral lung strips; format: functional
[6] = organism: Cavia porcellus; test: Compound was evaluated for its effect on PGF2-alpha induced contractions of guinea pig peripheral lung strips; No significant effect up to 50 uM; format: functional
[7] = organism: Cavia porcellus; test: Oral activity expressed as effective dose in LTD4-induced wheal assay in guinea pig; format: functional
Summary of the method: (§2)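 Guinea pigs received compound orally 60 min before intradermal LTD4 challenge, and wheal formation was scored. ED50 came from linear regression over at least three doses, with at least five animals per point. Other values are % inhibition at the indicated mg/kg dose.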

[8] = biological target: Cysteinyl leukotriene receptor (Cavia porcellus); test: Inhibition of the spasmogenic activity of LTD4 in guinea pig parenchymal strips.
[9] = test system: Cavia porcellus; test: Effective dose to antagonize bronchoconstrictive response of LTD4 at 0.8 ug/kg (i.v.); format: functional; conditions: Lung, iv
[10] = organism: Cavia porcellus; test: Half life was determined; conditions: guinea pig
[11] = organism: Cavia porcellus; test: Compound was evaluated for its effect on LTE4 induced contractions of guinea pig peripheral lung strips; format: functional
[12] = organism: Cavia porcellus; test: Compound was evaluated for its effect on methacholine induced contractions of guinea pig peripheral lung strips; No significant effect up to 50 uM; format: functional
[13] = biological target: T1, Cysteinyl leukotriene receptor 1; test: Compound was evaluated for inhibition against binding of [3H]LTD4 to Cysteinyl leukotriene D4 receptor; summary of the method: as §1
[14] = organism: Cavia porcellus; test: Oral activity expressed as effective dose in leukotriene mediated anaphylaxis assay in guinea pig; format: functional
Summary of the method: (§3)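 Immunized guinea pigs were pretreated with pyrilamine, propranolol and indomethacin, given compound orally, then challenged with aerosolized ovalbumin. Mortality was the end point. ED50 was determined graphically from at least three doses with at least six animals per dose. Other values are % inhibition at the indicated mg/kg dose.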

[15] = test system: Arachidonate 5-lipoxygenase (Cavia porcellus); test: Percent inhibition against 5-lipoxygenase from guinea pig polymorphonuclear […]; conditions: concentration not given here
[16] = test system: Cavia porcellus; test: Oral activity expressed as percent inhibition in LTD4-induced wheal assay in guinea pig at 18 mg/kg
[17] = organism: Cavia porcellus; test: Oral activity expressed as percent inhibition in leukotriene mediated anaphylaxis assay in guinea pig at 60 uM; format: functional; conditions: in the assay text read “60 mg/kg” for “60 uM”; summary of the method: as §3
[18] = test system: Cysteinyl leukotriene receptor (Cavia porcellus); test: inhibition of the spasmogenic activity of LTD4 in guinea pig parenchymal strips at 10 uM.
[19] = organism: Cavia porcellus; test: Oral activity expressed as percent inhibition in LTD4-induced wheal assay in guinea pig at 10 uM; format: functional; conditions: in the assay text read “at 10 mg/kg” for “at 10 uM”; summary of the method: as §2
[20] = biological target: T2, Cysteinyl leukotriene receptor 1 (Cavia porcellus) (UniProt Q2NNR5); test: Binding affinity against Cysteinyl leukotriene D4 receptor from guinea pig lung was determined using [3H]LTD4 (0.2 nM) at compound concentration of 1 uM; summary of the method: as §1
T2 sequence (whole entry): T1 sequence (Q2NNR5 whole entry)

[21] = biological target: T2, Cysteinyl leukotriene receptor 1 (Cavia porcellus); test: Binding affinity at 10 uM against Cysteinyl leukotriene D4 receptor from guinea pig lung by [3H]LTD4 (0.2 nM) displacement.; summary of the method: as §1
[22] = organism: Cavia porcellus; test: Oral activity expressed as percent inhibition in LTD4-induced wheal assay in guinea pig at 9 uM; format: functional; conditions: in the assay text read “at 9 mg/kg” for “at 9 uM”; summary of the method: as §2
[23] = organism: Cavia porcellus; test: Ability to inhibit the spasmogenic activity of LTC4 in guinea pig parenchymal strips at 1 uM
[24] = organism: Cavia porcellus; test: Oral activity expressed as percent inhibition in leukotriene mediated anaphylaxis assay in guinea pig at 30 uM; format: functional; conditions: in the assay text read “30 mg/kg” for “30 uM”; summary of the method: as §3
[25] = organism: Cavia porcellus; test: Ability to inhibit the spasmogenic activity of LTD4 in guinea pig parenchymal strips at 10 uM; format: functional

pKi [1]	IC50 [8]	inhibition [18]	inhibition [21]	Compound	other results
5.48	–	–	–	c1ccc(OCc2ccc3ccccc3n2)c(OCCCc2nnn[nH]2)c1	–
7.38	79 nM	–	–	c1cc(OCCCc2nnn[nH]2)cc(OCc2ccc3ccccc3n2)c1	Kb [2]: ~90 nM; Activity [3]: inactive; ED50 [4]: 2.5 mg/kg; Kb [5]: ~90 nM; Activity [6]: inactive; ED50 [7]: 6.9 mg/kg; ED50 [9]: 1.1 mg/kg; half-life [10]: ~4 h; Kb [11]: ~90 nM; Activity [12]: inactive; pKi [13]: 7.38; ED50 [14]: 16 mg/kg; inhibition [15]: 9%
7.07	140 nM	–	–	c1cc(OCc2ccc3ccccc3n2)cc(OCc2nn[nH]n2)c1	Inhibition [16]: 18%; Inhibition [17]: 67%
6.30	–	75%	–	c1ccc2nc(COc3ccc(OCCCc4nnn[nH]4)cc3)ncc2c1	–
7.51	25 nM	–	–	c1ccc2nc(COc3ccc(SCCCc4nnn[nH]4)cc3)ccc2c1	Inhibition [19]: 23%
–	–	–	–	O=C(O)CCCOc1cccc(OCc2ccc3ccccc3n2)c1	ED50 [7]: 7.2 mg/kg; ED50 [14]: 20 mg/kg
–	–	–	–	c1ccc2c(COc3ccc(OCCCc4nnn[nH]4)cc3)nccc2c1	inhibition [20]: 7%
–	–	41%	35%	CCOC(=O)c1ccc(COc2ccc(OCCCc3nnn[nH]3)cc2)nc1	–
–	–	12%	0%	c1cc(OCCCc2nnn[nH]2)cc(OCc2ccc3ccccc3c2)c1	–
7.16	250 nM	–	–	c1ccc2nc(COc3ccc(OCCCc4nnn[nH]4)cc3)ccc2c1	ED50 [7]: 7 mg/kg; half-life [10]: ~4 h; ED50 [14]: 50 mg/kg
–	–	4%	25%	O=C(Nc1ccc(OCCCc2nnn[nH]2)cc1)c1ccc2ccccc2n1	–
–	–	–	–	c1ccc2nc(COc3ccc(CCCCc4nnn[nH]4)cc3)ccc2c1	Inhibition [19]: 35%
–	–	22%	–	c1ccc2c(c1)CCC(COc1ccc(OCCCc3nnn[nH]3)cc1)N2 (stereo not given)	–
6.62	250 nM	–	–	CCc1ccc(OCc2ccc3ccccc3n2)cc1OCCCc1nnn[nH]1	–
6.00	–	–	–	c1ccc(OCc2ccc3ccccc3n2)cc1	–
–	–	43%	33%	O=C(Nc1ccc2ccccc2n1)c1ccc(OCCCc2nnn[nH]2)cc1	–
–	–	50%	48%	c1ccc(-c2cccc(COc3ccc(OCCCc4nnn[nH]4)cc3)n2)cc1	–
–	–	-10%	15%	c1cc(OCCCc2nnn[nH]2)cc(OCc2cnc3ccccc3c2)c1	–
–	–	9%	12%	c1ccc(COc2cccc(OCCCc3nnn[nH]3)c2)cc1	–
7.51	19 nM	–	–	O=C(CCCOc1ccc(OCc2ccc3ccccc3n2)cc1)NS(=O)(=O)c1ccccc1	Inhibition [22]: 24%; Inhibition [17]: 64%
–	–	18%	10%	c1ccc(COc2cccc(OCCCc3nnn[nH]3)c2)nc1	–

pKi [1]	IC50 [8]	inhibition [18]	inhibition [21]	Compound	other results
6.80	280 nM	–	–	c1ccc2nc(COc3ccc(CCc4nnn[nH]4)cc3)ccc2c1	–
–	–	44%	57%	c1ccc(COc2ccc(OCCCc3nnn[nH]3)cc2OCc2ccc3ccccc3n2)cc1	–
–	–	9%	48%	c1ccc(Oc2cccc(COc3cccc(OCCCc4nnn[nH]4)c3)n2)cc1	–
6.62	–	59%	–	c1ccc2sc(COc3ccc(OCCCc4nnn[nH]4)cc3)nc2c1	–
6.30	2000 nM	–	–	CCOC(=O)CCCOc1ccc(OCc2ccc3ccccc3n2)cc1	–
–	–	-3%	18%	O=C(NCc1ccc2ccccc2n1)c1ccc(OCCCc2nnn[nH]2)cc1	–
6.19	–	–	–	Cc1cc(OCCCc2nnn[nH]2)cc(OCc2ccc3ccccc3n2)c1	inhibition at 1 µM [23]: 20%
6.94	200 nM	–	–	c1cc(OCc2ccc3ccccc3n2)cc(-c2nn[nH]n2)c1	ED50 [14]: 145 mg/kg
6.27	–	–	–	c1ccc2nc(CSc3ccc(OCCCc4nnn[nH]4)cc3)ccc2c1	–
6.80	600 nM	–	–	CCOC(=O)CCCOc1cccc(OCc2ccc3ccccc3n2)c1	ED50 [7]: 15 mg/kg; Inhibition [24]: 83%
6.56	1000 nM	–	–	c1ccc2nc(COc3ccc(Cc4nnn[nH]4)cc3)ccc2c1	–
–	–	42%	28%	c1ccc2[nH]c(COc3ccc(OCCCc4nnn[nH]4)cc3)nc2c1	–
6.77	–	–	–	Cc1cc(OCc2ccc3ccccc3n2)ccc1OCCCc1nnn[nH]1	–
5.82	–	–	–	CCCCCC(O)c1cccc(OCc2ccc3ccccc3n2)c1 (stereo not given) [REV-5901]	–
5.92	800 nM	–	–	O=C(O)CCCOc1ccc(OCc2ccc3ccccc3n2)cc1	–
–	–	22%	30%	O=C(O)c1ccc(COc2ccc(OCCCc3nnn[nH]3)cc2)nc1	–
7.12	120 nM	–	–	c1cc(OCCCCc2nnn[nH]2)cc(OCc2ccc3ccccc3n2)c1	Inhibition [14]: 64%
–	–	–	45%	c1cc(OCCCc2nnn[nH]2)cc(OCc2cc3ccccc3cn2)c1	inhibition at 10 µM [25]: 68%
–	–	36%	9%	c1ccc2sc(COc3ccc(OCCCc4nnn[nH]4)cc3)cc2c1	–
5.92	–	–	–	c1ccc2nc(COCc3ccc(OCCCc4nnn[nH]4)cc3)ccc2c1	–
–	–	22%	58%	c1ccc(-c2ccc(COc3cccc(OCCCc4nnn[nH]4)c3)nc2)cc1	–
